Consider five compounds from ChEMBL document CHEMBL1146075, “Synthesis and anti-BVDV activity of acridones as new potential antiviral agents” (J Med Chem, 2006).

≈ marks a conversion by molar mass, not a printed value. Calls of active or inactive are those of the source. The calls are words filed in the database; no cut-off is given here.

The test system of assay [1] is Human immunodeficiency virus 1. Kind of assay: Antiviral activity against HIV1 3B in MT4 cells. It counts as functional, organism-based.
For a further assay, the system named is Human alphaherpesvirus 2. Put plainly: Antiviral activity against HSV2 G in E6SM cells. It counts as functional, organism-based.
In assay [2] the test system is Mammalian orthoreovirus 1. Kind of assay: Antiviral activity against Reovirus1 in vero cells. It counts as functional, organism-based.
Assay [3] relates to Human betaherpesvirus 5. Kind of assay: Antiviral activity against HCMV Davis in human embryonic lung cells. It counts as functional, organism-based.
The test system of a further assay is Human respirovirus 3. Put plainly: Antiviral activity against parainfluenza3 virus in vero cells. It counts as functional, organism-based.
The test system of another assay is Punta Toro virus. Kind of assay: Antiviral activity against Punta Toro virus in vero cells. It counts as functional, organism-based.
The next assay deals with Coxsackievirus B4. Kind of assay: Antiviral activity against coxsackie virus B4 in vero cells. It counts as functional, organism-based.
The test system of the next assay is Sindbis virus. Kind of assay: Antiviral activity against sindbis virus in vero cells. It counts as functional, organism-based.
For assay [4], the system named is MDBK441. Kind of assay: Cytotoxicity against MDBK cells. The settings on record: Bos taurus. It counts as functional. The essentials: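 Cells seeded the day before, then given serial compound dilutions and left to proliferate 3 days at 37 °C. MDBK: 10^4/well in MEM-FCS. Huh 5-2: 5 × 10^3/well in complete DMEM. Cell number read by MTS/PMS. CC50 is the concentration inhibiting cell growth by 50%.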

The subject of assay [5] is Human betaherpesvirus 5. Put plainly: Antiviral activity against HCMV AD169 in human embryonic lung cells. It counts as functional, organism-based.
The subject of assay [6] is Respiratory syncytial virus. Kind of assay: Antiviral activity against respiratory syncytial virus […] in HeLa cells. It counts as functional, organism-based.
The test system of assay [7] is Vesicular stomatitis virus. Put plainly: Antiviral activity against vesicular stomatitis virus in E6SM cells. It counts as functional, organism-based.
The test system of assay [8] is MDBK441. Put plainly: Selectivity index (CC50/EC50) for inhibition of BVDV NADL in MDBK cells. It counts as functional. In short, it runs like this: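 SI = CC50/EC50. EC50 comes from a 5-day Giemsa-stained CPE assay in MDBK cells at MOI 0.5; CC50 from a 3-day MTS/PMS proliferation assay. Means of at least three experiments. Line 10 uses the NADL F224S mutant.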

Assay [9] deals with Bovine viral diarrhea virus 1. Kind of assay: Antiviral activity against BVDV NADL in MDBK cells. It counts as functional, organism-based. The settings on record: Bovine viral diarrhea virus isolates and strains. The essentials: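 MDBK cells seeded 20 × 10^3/well in MEM with 5% heat-inactivated FCS, confluent after 24 h; serial 3-fold compound dilutions added, then virus at MOI 0.5 (line 2: NADL F224S mutant). 5 days at 37 °C, then ethanol fixation and Giemsa staining. CPE scored microscopically 0–10 per well. EC50 by logarithmic interpolation; mean ± SD of at least three experiments.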

In the next assay the test system is Vaccinia virus. Put plainly: Antiviral activity against vaccinia virus in E6SM cells. The note with it: Orthopoxvirus vaccinia. It counts as functional, organism-based.
The test system of the next assay is Human alphaherpesvirus 1. Put plainly: Antiviral activity against HSV1 KOS in E6SM cells. It counts as functional, organism-based.
Assay [10] deals with Human immunodeficiency virus 2. Put plainly: Antiviral activity against HIV2 ROD in MT4 cells. It counts as functional, organism-based.

For the compound `COc1cc(O)c2c(=O)c3cc([N+](=O)[O-])c(Cl)cc3n(C)c2c1`, the result (in assay [1]; with Human alphaherpesvirus 2; in assay [2]; in the assay on Human betaherpesvirus 5 [3]; with Human respirovirus 3; in the assay on Punta Toro virus) was inactive. Further, the result (in the assay with Coxsackievirus B4; with Sindbis virus; in the assay with Human betaherpesvirus 5 [5]; in assay [6]; in assay [7]; in the assay on Vaccinia virus) was inactive. Moreover, the result (in the assay with Human alphaherpesvirus 1; in assay [10]) was inactive. In addition, the 50% cytotoxic concentration (CC50) (commonly the concentration giving 50% cytotoxicity) in the assay on MDBK441 [4] amounted to 83 µg/mL (≈ 248 µM). The Selectivity index with MDBK441 [8] was found to be 1. In addition, the concentration giving a half-maximal response (EC50) (commonly the concentration giving half of the maximal effect) in assay [9] is above 83 µg/mL.
As to `COc1cc(O)c2c(=O)c3cc([N+](=O)[O-])c(N4CCN(c5ccccn5)CC4)cc3n(C)c2c1`, the result (in assay [1]; in the assay with Human alphaherpesvirus 2; in [2]; in the assay on Human betaherpesvirus 5 [3]; in the assay with Human respirovirus 3; with Punta Toro virus) was inactive. In addition, the outcome (in the assay on Coxsackievirus B4; with Sindbis virus; with Human betaherpesvirus 5 [5]; in assay [6]; in assay [7]; with Vaccinia virus) was inactive. The result (in the assay with Human alphaherpesvirus 1; in [10]) was inactive. Besides, in the assay on MDBK441 [4], the CC50 was above 100 µg/mL. Further, the Selectivity index in the assay on MDBK441 [8] was found to be 1. Also, the concentration for a half-maximal effect (EC50) in assay [9] is above 100 µg/mL.
Take `COc1cc(O)c2c(=O)c3cc(N)c(Cl)cc3n(C)c2c1`: the result (in [1]; with Human alphaherpesvirus 2; in [2]; in the assay with Human betaherpesvirus 5 [3]; in the assay on Human respirovirus 3; in the assay on Punta Toro virus) was inactive. The outcome (in the assay on Coxsackievirus B4; with Sindbis virus; with Human betaherpesvirus 5 [5]; in assay [6]; in assay [7]; in the assay on Vaccinia virus) was inactive. Also, the result (with Human alphaherpesvirus 1; in [10]) was inactive. The same compound registered a half-maximal cytotoxic concentration (CC50) in the assay on MDBK441 [4] above 33 µg/mL. In the assay with MDBK441 [8], this compound registered a Selectivity index above 47.
Take `COc1cc(O)c2c(=O)c3cc(N)c(N4CCN(c5ccccn5)CC4)cc3n(C)c2c1`: the outcome (in assay [1]; with Human alphaherpesvirus 2; in assay [2]; in the assay on Human betaherpesvirus 5 [3]; in the assay on Human respirovirus 3; in the assay on Punta Toro virus) was inactive. Also, the result (in the assay on Coxsackievirus B4; in the assay with Sindbis virus; in the assay on Human betaherpesvirus 5 [5]; in [6]; in assay [7]; in the assay on Vaccinia virus) was inactive. Also, the outcome (in the assay with Human alphaherpesvirus 1; in assay [10]) was inactive. Further, the CC50 in the assay with MDBK441 [4] was above 100 µg/mL. The compound further came in with a Selectivity index in the assay on MDBK441 [8] above 25.
Consider `Cn1c2cc(Cl)c(N)cc2c(=O)c2c(O)cc(O)cc21`, for which the result (in assay [1]; with Human alphaherpesvirus 2; in assay [2]; in the assay on Human betaherpesvirus 5 [3]; in the assay on Human respirovirus 3; in the assay with Punta Toro virus) was inactive. In addition, the result (in the assay on Coxsackievirus B4; in the assay on Sindbis virus; in the assay with Human betaherpesvirus 5 [5]; in assay [6]; in assay [7]; in the assay on Vaccinia virus) was inactive. Besides, the outcome (with Human alphaherpesvirus 1; in assay [10]) was inactive. Besides, the cytotoxic concentration (CC50) in the assay on MDBK441 [4] is 5 µg/mL (≈ 17.2 µM). Further, the Selectivity index with MDBK441 [8] came to 13.
